The record followed here is ChEMBL document CHEMBL4330057, “Second generation of diazachrysenes: Protection of Ebola virus infected mice and mechanism of action” (Eur J Med Chem, 2019).

Data set [1] relates to HeLa. Nature of the data set: Induction of lysosomotropism in human HeLa cells infected with Ebolavirus assessed as increase in fluorescence intensity of acid compartments at 0.01 uM for 1 hr by Lysosensor DND189 staining based assay. It counts as functional, cell-based. The method in brief: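 HeLa cells were pretreated 1 h with compound (Bafilomycin A1 at 0.01 μM as acidification control), then stained with LysoSensor DND 189 for 10 min and washed. Live imaging at Ex/Em 443/505 nm. Fluorescence intensity per area was quantified by image analysis. Eight wells per point, about 3000 cells/well, mean ± SD, three independent experiments.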

Data set [2] has as its system HeLa. As to the kind of experiment: Induction of lysosomotropism in human HeLa cells infected with Ebolavirus assessed as expansion of acid compartments at 0.01 uM for 2 hrs by acridine orange staining based assay. It counts as functional, cell-based. The essentials: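 HeLa cells pretreated 2 h, then acridine orange for 30 min, washed and imaged. Total intensity and average area of acridine orange fluorescence quantified by high-content imaging. Mean ± SD of 8 wells, about 3000 cells each, three independent experiments.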

For data set [3], the target named is Cathepsin B (Homo sapiens) (UniProt P07858). Nature of the data set: Inhibition of cathepsin B activity in human HeLa cells at 0.01 uM after 12 hrs by magic red substrate based fluorescence assay. It counts as cell-based. The essentials: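 HeLa cells were exposed to compound for 12 h, then given the Magic Red cathepsin B peptide reporter, washed, and imaged at Ex/Em 590/630. Total intensity and average area of red fluorescence were scored by high-content analysis. Eight wells per point, about 3000 cells/well, mean ± SD, three independent experiments.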

Data set [4] in a line: Selectivity index, ratio of CC50 for human HeLa cells to EC50 for Ebolavirus H. sapiens-wt/1995/Kikwit-9510621 infected in human HeLa cells. Format: toxicity, cell-based. The note with it: read-out: Ratio CC50/EC50.
The subject of data set [5] is Ebolavirus. As to the kind of experiment: Antiviral activity against Ebolavirus H. sapiens-wt/1995/Kikwit-9510621 infected in human HeLa cells assessed as inhibition of viral infection pretreated for 2 hrs followed by viral infection and measured after 48 hrs by EboV GP immunostaining based high content imaging analysis. Format: functional, organism-based.
Data set [6] can be described thus: Cytotoxicity against human HeLa cells after 2 hrs by high content imaging analysis. It counts as cell-based.
Data set [7] in a line: Apparent permeability from basolateral to apical side in MDCK cells. It counts as ADME, cell-based, Canis lupus familiaris. The note with it: dog. The method in brief: (§1)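 Apparent permeability measured in MDCK cell monolayers, apical→basolateral and basolateral→apical directions, three biological replicates.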
Data set [8] can be described thus: Apparent permeability from apical to basolateral side in MDCK cells. It counts as ADME, cell-based, Canis lupus familiaris. The note with it: dog. The essentials: as §1
The test system of data set [9] is Ebolavirus. Nature of the data set: Antiviral activity against Ebolavirus infected in mouse assessed as protection against viral infection at 60 mg/kg/day relative to control. It counts as functional.
Data set [10] deals with Ebolavirus. Nature of the data set: Antiviral activity against Ebolavirus. The note with it: Orthoebolavirus. It counts as functional, organism-based.
Data set [11] is described as follows: Stability in plasma (unknown origin) after 1 hr at 37 degC. It counts as ADME, cell-free. The note with it: read-out: Stability. The method in brief: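 Compound was incubated in plasma for 1 h at 37 °C, and the percent remaining was reported.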
The nature of data set [12]: Solubility of the compound in deionized water. Format: physicochemical.
A further data set has as its target Cytochrome P450 2C19 (Homo sapiens, UniProt P33261). Nature of the data set: Inhibition of CYP2C19 (unknown origin) using CEC as substrate. It counts as ADME. The method in brief: (§2)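 CYP IC50 was taken from the net fluorescent signal after incubation at 37 °C for a set time with active cytochrome P450 enzyme and a fluorescent probe substrate.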
Data set [13] has as its target T1, Cytochrome P450 3A4 (Homo sapiens, UniProt P08684). Nature of the data set: Inhibition of CYP3A4 (unknown origin) using dibenzylfluorescein as substrate. Format: ADME. The essentials:
as §2

Data set [14] can be described thus: Solubility of the compound in pH 7.4 buffer by laser nephelometric method. Format: physicochemical. The essentials:
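Solubility at pH 7.4 was measured by laser nephelometry (light scattering), in triplicate.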

A short description of data set [15]: Half life in human liver microsomes. Format: ADME, Microsome. The method in brief: (§3)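 Substrate depletion with mouse or human liver microsomes, 1 h at 37 °C. Clearance (μL/min/mg) and half-life derived.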
(Liver microsomes are vesicles of endoplasmic reticulum, rich in cytochrome P450 enzymes.)

Data set [16] addresses T1, Cytochrome P450 3A4. As to the kind of experiment: Inhibition of CYP3A4 (unknown origin) using 7-benzyloxyquinoline as substrate. Format: ADME. The essentials: as §2
Data set [17] is described as follows: Clearance in mouse liver microsomes after 1 hr. The note with it: read-out: CLH. It counts as ADME, Microsome. The essentials: as §3
The target in the next data set is Cytochrome P450 2D6 (Homo sapiens, UniProt P10635). Nature of the data set: Inhibition of CYP2D6 (unknown origin) using 3-(2-(N, N-Diethyl-N-methylamino)ethyl)-7-Methoxy-4-Methylcoumarin as substrate. The note with it: read-out: INH. It counts as ADME. The essentials:
as §2

Data set [18] addresses T1, Cytochrome P450 3A4. Nature of the data set: Inhibition of CYP3A4 (unknown origin) using 7-benzyloxy-4-trifluoromethylcoumarin as substrate. It counts as ADME. The method in brief:
as §2

Data set [19] is described as follows: Clearance in human liver microsomes after 1 hr. It counts as ADME, Microsome. The note with it: read-out: CLH. The method in brief: as §3
A short description of data set [20]: Half life in mouse liver microsomes. It counts as ADME, Microsome. The method in brief: as §3
Data set [21] relates to Ebolavirus. Nature of the data set: Antiviral activity against Ebolavirus infected in monkey assessed as protection against viral infection at 3.3 mg/kg/day relative to control. Format: functional.
Data set [22] has as its system Ebolavirus. Nature of the data set: Antiviral activity against Ebolavirus infected in mouse assessed as protection against viral infection at 300 mg/kg/day relative to control. Format: functional.
Setting [23] is: Orthoebolavirus, H. sapiens-wt/1995/Kikwit-9510621, HeLa.
[24] abbreviates: Orthoebolavirus, H. sapiens-wt/1995/Kikwit-9510621, HeLa, read-out: EC50.

Activity calls are given as the source filed them.

T1 sequence (P08684 whole entry): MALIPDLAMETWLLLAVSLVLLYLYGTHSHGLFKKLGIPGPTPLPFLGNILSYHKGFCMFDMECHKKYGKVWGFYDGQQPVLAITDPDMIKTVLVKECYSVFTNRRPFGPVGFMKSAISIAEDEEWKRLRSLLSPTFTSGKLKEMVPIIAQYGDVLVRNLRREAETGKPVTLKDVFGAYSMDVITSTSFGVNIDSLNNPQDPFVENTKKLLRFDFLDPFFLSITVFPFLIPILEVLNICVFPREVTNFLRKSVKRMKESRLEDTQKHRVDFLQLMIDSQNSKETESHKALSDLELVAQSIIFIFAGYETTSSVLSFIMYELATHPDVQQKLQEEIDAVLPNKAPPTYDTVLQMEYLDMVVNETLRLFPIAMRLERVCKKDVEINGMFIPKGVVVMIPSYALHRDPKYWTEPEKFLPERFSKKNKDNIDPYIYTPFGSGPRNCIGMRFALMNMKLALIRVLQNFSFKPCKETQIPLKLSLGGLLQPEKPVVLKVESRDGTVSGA
Cytochrome P450 2D6, sequence (P10635 whole entry): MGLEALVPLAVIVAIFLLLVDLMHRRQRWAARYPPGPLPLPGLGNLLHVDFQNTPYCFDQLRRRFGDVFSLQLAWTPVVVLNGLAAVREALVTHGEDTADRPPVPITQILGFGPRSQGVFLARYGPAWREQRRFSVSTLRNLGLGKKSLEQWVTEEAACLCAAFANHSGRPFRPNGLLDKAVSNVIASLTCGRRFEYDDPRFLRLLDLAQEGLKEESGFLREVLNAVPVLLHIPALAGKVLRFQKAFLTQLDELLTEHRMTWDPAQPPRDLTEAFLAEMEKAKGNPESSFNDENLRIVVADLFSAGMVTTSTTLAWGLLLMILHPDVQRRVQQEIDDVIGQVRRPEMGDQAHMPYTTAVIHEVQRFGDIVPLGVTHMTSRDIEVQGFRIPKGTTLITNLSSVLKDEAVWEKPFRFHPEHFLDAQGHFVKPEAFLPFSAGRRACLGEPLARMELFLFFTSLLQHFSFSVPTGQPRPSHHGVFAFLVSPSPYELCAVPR
Cytochrome P450 2C19, sequence (P33261 whole entry): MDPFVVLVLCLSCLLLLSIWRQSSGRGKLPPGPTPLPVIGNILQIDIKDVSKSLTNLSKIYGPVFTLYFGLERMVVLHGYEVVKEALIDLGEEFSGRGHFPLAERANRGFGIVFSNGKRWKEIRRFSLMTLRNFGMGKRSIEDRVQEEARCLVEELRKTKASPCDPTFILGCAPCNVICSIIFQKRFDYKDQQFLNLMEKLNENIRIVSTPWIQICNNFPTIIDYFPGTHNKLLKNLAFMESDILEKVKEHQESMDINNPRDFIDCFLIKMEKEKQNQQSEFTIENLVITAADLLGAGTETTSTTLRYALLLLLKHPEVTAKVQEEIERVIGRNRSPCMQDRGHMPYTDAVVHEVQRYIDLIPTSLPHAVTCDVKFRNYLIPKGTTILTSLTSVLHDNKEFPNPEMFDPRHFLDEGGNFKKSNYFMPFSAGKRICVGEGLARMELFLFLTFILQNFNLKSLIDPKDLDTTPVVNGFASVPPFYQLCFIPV

In the case of `CO/C1=C\C(C)=C\[C@@H](C)[C@@H](O)[C@@H](C)C/C(C)=C/C=C/[C@H](OC)[C@@H]([C@@H](C)[C@@H](O)[C@H](C)[C@@]2(O)C[C@@H](O)[C@H](C)[C@@H](C(C)C)O2)OC1=O`, the result in the data set on HeLa [1] was Active. Moreover, the result in the data set on HeLa [2] was inactive. For the same molecule, the inhibition result in data set [3] was “Active”.
For the molecule `CN(C)CCOCCNc1ccnc2c1ccc1c2ccc2c(NCCOCCN(C)C)ccnc21`, in data set [4], the selectivity ratio came out at 2. In addition, in the data set on Ebolavirus [5] (setting [23]), the EC90 turned out to be 6.74 µM. The EC50 with Ebolavirus [5] (setting [24]) was found to be 3.53 µM. The molecule also yielded a CC50 at 2 h in data set [6] of 7 µM.
Regarding `COc1cc2nc(N3CCN(C(=O)c4ccco4)CC3)nc(N)c2cc1OC` [PRAZOSIN], the apparent permeability from basolateral to apical (Papp B→A) in data set [7] was 48.6 to 58.9 ×10⁻⁶ cm/s. The apical-to-basolateral permeability (Papp A→B) in data set [8] fell in the range of 27.6 to 30 ×10⁻⁶ cm/s.
Regarding `CN(C)CCOc1ccc(/C(=C(/CCCl)c2ccccc2)c2ccccc2)cc1` [TOREMIFENE], the Activity in the data set on Ebolavirus [9] amounted to 50%. Moreover, the EC50 with Ebolavirus [10] lay within 0.97 to 1.73 µM.
As for `OC(CNc1ccnc2c1ccc1c2ccc2c(NCCN3CCOCC3)ccnc21)CN1CCOCC1` (configuration not stated), the selectivity ratio in [4] was > 16.7. In the data set on Ebolavirus [5] (setting [23]), the 90% effect concentration (EC90) is 3.5 µM. In the data set with Ebolavirus [5] (setting [24]), the EC50 was determined as 0.6 µM. Moreover, the cytotoxic concentration (CC50) at 2 h in data set [6] is > 10 µM.
Take `OC(CNc1ccnc2cccnc12)CN1CCOCC1` (configuration not stated): the concentration giving a half-maximal response (EC50) entry in the data set on Ebolavirus [5] is given as “Not Active”.
For the molecule `c1cc(NCCCCN2CCOCC2)c2nccc(NCCCCN3CCOCC3)c2n1`, the selectivity ratio in [4] is > 11.2. Besides, the 90% effect concentration (EC90) in the data set with Ebolavirus [5] (setting [23]) turned out to be 9.9 µM. For the same molecule, the EC50 with Ebolavirus [5] (setting [24]) came to 2.24 µM. In [6], the CC50 at 2 h is > 25 µM.
In the case of `c1cc(NCCN2CCOCC2)c2nccc(NCCN3CCOCC3)c2n1`, the EC50 result in the data set on Ebolavirus [5] was “Not Active”. The CC50 at 2 h in data set [6] was > 25 µM.
With `CCN(CC)CCCNc1ccnc2c(NCCCN(CC)CC)ccnc12`, in [11], the remaining at 1 h is > 85%. Moreover, the solubility in [12] is ≥ 25 mg/mL. In addition, the selectivity ratio in data set [4] was > 2. Further, the 90% effect concentration (EC90) with Ebolavirus [5] (setting [23]) is 37.4 µM. The EC50 in the data set with Ebolavirus [5] (setting [24]) worked out at 4.82 µM. In addition, the INH at Cytochrome P450 2C19, on Cytochrome P450 3A4 [13], on Cytochrome P450 3A4 [16] and at Cytochrome P450 3A4 [18] was > 10 µM throughout. Also, the kinetic solubility in data set [14] was > 0.05 mg/mL. Also, the half-life in data set [15] and in [20] was > 1 h throughout. Further, the microsomal CLint in [17] and in [19] was < 23 µL/min/mg throughout. Further, the IC50 at Cytochrome P450 2D6 is > 10 µM. Besides, the CC50 at 2 h in [6] is > 10 µM.
In the case of `CCC(CC)COC(=O)[C@H](C)N[P@](=O)(OC[C@H]1O[C@@](C#N)(c2ccc3c(N)ncnn23)[C@H](O)[C@@H]1O)Oc1ccccc1`, in the data set on Ebolavirus [21], the Activity was 100%. This molecule also gave an EC50 in the data set on Ebolavirus [10] of 0.06 to 0.14 µM.
Turning to `NCCCNc1ccnc2c1ccc1c2ccc2c(NCCCN)ccnc21`, the selectivity ratio in [4] is > 1. For the same molecule, the EC90 with Ebolavirus [5] (setting [23]) was found to be 20.5 µM. Also, in the data set with Ebolavirus [5] (setting [24]), the EC50 is 10 µM. The half-maximal cytotoxic concentration (CC50) at 2 h in data set [6] is > 10 µM.
As to `Nc1ncnc2c(C[C@@H]3N[C@H](CO)[C@@H](O)[C@H]3O)c[nH]c12`, in the data set on Ebolavirus [22], the Activity is 100%. The molecule also had a half-maximal effective concentration (EC50) in the data set with Ebolavirus [10] of 3.4 to 11.8 µM.
`c1cc(NCCCN2CCOCC2)c2nccc(NCCCN3CCOCC3)c2n1`: in the data set on Ebolavirus [5] (setting [24]), the EC50 is 10 µM.

The EC90 is the concentration needed for an effect of 90%. A word on the EC50: it is the concentration needed to bring the measured effect to its halfway point. What is called CC50 is the concentration that lowers cell viability or growth by half. The term Papp B→A denotes the apparent permeability from the basolateral to the apical side of a cell layer. The term Papp A→B denotes how fast a substance crosses the layer from the apical side. As usually defined, the solubility is how much of the substance goes into solution per volume. In general, kinetic solubility refers to solubility judged after dilution from a stock solution rather than from solid. Usually half-life stands for the time needed for the level to fall by half in the phase considered.
